Screening results from PubChem.
Only some compounds are listed: those with a hit (about 12% of all), similar ones and a draw of the others.
Lmaj promast – reduces viability of Leishmania major promastigotes | inhibition, % at 10 µM | AID 1063 | resazurin fluorescence viability | 200,000 tested, 9% active; in the data active means inhibition above about 50%;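 further: promastigotes grown with compound for 44 hours at 28 °C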
Diaph act CS – diaphorase activation or chemical reduction counter-screen | Diaphorase/resazurin coupled assay, resorufin fluorescence, 16 min; stronger effect = higher value; 1 = vehicle wells, 0 = NADH-free wells | activation factor at 20 µM | 190,000 tested, 0.005% active | AID 1229;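 active means diaphorase activity raised at least twofold by the compound at 20 µM; inactive means activation factor below 2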
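Material: Clostridium kluyveri diaphorase, purified enzyme; Quantity: enzyme 0.07 U/mL final; Medium: HEPES pH 7.4 buffer with MgCl2 and Tween 20; Dosing: single compound dose of 20 µM, 1% DMSO final; Schedule: 16 min reaction at room temperature; Measured by: red resorufin fluorescence at 544/590 nm excitation/emission.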
Cl transport mod – KCC2 (human) Cl- transport modulation; AID 1456; 190,000 tested, 2.2% active; B-score of Tl+ flux slope (higher = more flux/activation; lower = inhibition) at 10 µM; KCC2 cells, thallium flux FluoZin-2 fluorescence;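 active means thallium flux slope and its plate-corrected score both differing from the plate sample mean at a set confidence after two filtering rounds, in either direction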;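 further: slope of fluorescence scaled to starting intensity during 10 to 20 s after thallium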
Diaph inh CS – counter-screen for diaphorase-based assays: diaphorase inhibitors and chemical oxidizers; diaphorase resazurin-to-resorufin fluorescence, NADH, 16 min; bacterial (C. kluyveri) enzyme, not human; inhibition, % at 20 µM; 190,000 tested, 0.69% active; AID 1217;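 active means primary screen inhibition at 20 µM above a set limit, cut at about 50% in these data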;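 further: plate controls were DMSO with full reaction for no effect and wells lacking NADH for full effect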
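Assay system – diaphorase enzyme from Clostridium kluyveri · Amount – diaphorase 0.14 U/mL (working solution) · Times – reaction incubation of 16 min at room temperature · Controls – No-NADH positive control and DMSO neutral control · Signal – resorufin fluorescence 544/590 nm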
WT yeast gro inh – growth inhibition of WT yeast, mitochondrial fusion screen | mitochondrial fusion phenotypic screen, WT strain | inhibition, % at 10 µM | 190,000 tested, 2.1% active; in the data active means inhibition above about 58%; tested in S. cerevisiae
ROMK primary – modulators of human ROMK potassium channel. AID 1918. 130,000 tested, 2% active. Tet-inducible ROMK, thallium flux fluorescence; actives lie on both sides. B-score at 10 µM;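 active means signal ratio slope over the read window, or its plate-corrected B-score, at least 3 SD from the plate mean, either direction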;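 further: B-score of the F/F0 ratio slope over 7 to 12 s after thallium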
Target sequence (P48048 whole entry, looked up): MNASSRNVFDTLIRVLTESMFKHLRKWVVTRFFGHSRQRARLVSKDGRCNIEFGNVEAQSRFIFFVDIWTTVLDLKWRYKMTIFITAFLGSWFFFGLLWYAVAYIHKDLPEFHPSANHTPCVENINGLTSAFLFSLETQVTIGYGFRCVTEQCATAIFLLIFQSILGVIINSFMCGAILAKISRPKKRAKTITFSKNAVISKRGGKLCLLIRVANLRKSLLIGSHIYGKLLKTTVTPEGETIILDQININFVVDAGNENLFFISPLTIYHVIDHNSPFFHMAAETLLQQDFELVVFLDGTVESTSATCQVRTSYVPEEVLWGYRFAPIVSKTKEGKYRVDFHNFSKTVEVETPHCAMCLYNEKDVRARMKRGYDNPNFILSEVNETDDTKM
* hit, by the source's call; · = no result given.

SMILES	Lmaj promast	Diaph act CS	Cl transport mod	Diaph inh CS	WT yeast gro inh	ROMK primary
COCCCN1CN(S(=O)(=O)c2ccc(Cl)cc2)c2nc3ccccc3nc21	59*	0.7	-0.25	28	0	·
O=C(Nc1cccc(S(=O)(=O)N2CCCCC2)c1)c1ccc([N+](=O)[O-])o1	100*	1	0.082	3	9	-0.36
Cc1cc(NC(=O)CSc2nnc(-c3ccc4c(c3)OCCO4)o2)no1	-5	0.8	-0.082	22	0	·
NS(=O)(=O)c1ccc(CCNC(=O)COC(=O)CC(c2ccccc2)c2ccccc2)cc1	5	1	-0.71	-1	-2	1.1
O=C(Nc1cccc(Cl)c1)Nc1nnc(-c2ccncc2)s1	65*	0.8	-1	20	8	·
O=C(O)CC(NC(=O)C(c1ccccc1)c1ccccc1)c1ccco1 (stereo not given)	-7	0.9	-1.2	10	19	·
COc1cc(CN2CCCC(C(=O)c3ccccc3SC)C2)cc(OC)c1 (stereo not given)	6	0.9	·	12	-5	-1.2
O=C(O)CCn1c(CO)nc2ccccc21	0	0.9	0.15	12	1	0.0066
Nc1c(C(=O)NC2CCCC2)sc2nc(-c3cccs3)ccc12	24	0.8	0.66	19	62*	-1.2
Cc1ccc(OC(C)C(=O)Nc2ccc(C)c(S(=O)(=O)Nc3ccc(C)cc3C)c2)cc1 (stereo not given)	67*	0.8	-0.41	20	43	-0.35
N#Cc1c(-n2cccc2C=O)sc2c1CCCC2	52*	0.9	-1.1	12	12	-1.2
CC(Sc1nc2cc(Cl)ccc2s1)C(=O)Nc1cccc(S(=O)(=O)N2CCOCC2)c1 (stereo not given)	62*	0.3	-0.28	66*	25	·
S=C(Nc1ccc(Cl)cc1)Nc1cccc2cnccc12	3	0.5	0.061	51*	62*	-0.99
CCOC(=O)C=C(C(=O)OCC)C(=O)OCC	100*	0.9	0.46	11	16	1
Cc1ccc(S(=O)(=O)Nc2ccccc2/C=N/c2nc3ccccc3n2C)cc1	8	1	0.19	2	13	-0.36
O=C(NCCc1c[nH]c2ccccc12)C(=O)NCC1OCCCN1S(=O)(=O)c1cccs1 (stereo not given)	27	0.9	-1.3	13	17	·
Cc1ccccc1NC(=S)NC(C)CCc1ccccc1 (stereo not given)	62*	0.9	-2.2	8	68*	·
CC(OC(=O)c1nn(C(C)C)c(=O)c2ccccc12)C(=O)Nc1ncc(Cl)cc1Cl (stereo not given)	-3	1	-1.1	2	13	-0.41
COc1ccccc1CNC(=O)c1ccc(-c2ccccc2C(F)(F)F)o1	0	0.7	-1.4	26	64*	0.041
CC(C)C(=O)Nc1ccc(C(=O)N/N=C/c2cc(Br)cc(Br)c2O)cc1	89*	1.2	-1.3	-24	-8	0.098
CCn1c(CCCOc2ccc(Cl)cc2Cl)n[nH]c1=S	-5	0.9	-3.2	14	56	-0.73
CN(C(=O)c1ccccc1C(=O)OCC(=O)NCc1ccccc1)C1CCCCC1	67*	0.9	-0.041	7	1	·
O=C(c1ccccc1Cl)N1N=C(c2ccc(Br)cc2)CC1c1nc2ccccc2[nH]1 (stereo not given)	20	0.9	1.4	5	73*	·
CN(Cc1ccccc1)c1nc(CN2CCOCC2)nc2scc(-c3ccccc3)c12	18	0.8	-0.77	21	69*	-1
CN=c1c([N+](=O)[O-])nn(-c2ccc3c(c2)OCCO3)n1O	43	1.2	0.82	-22	-6	0.0057
SMILES	Lmaj promast	Diaph act CS	Cl transport mod	Diaph inh CS	WT yeast gro inh	ROMK primary
C=CCc1ccc(OCCCCN2CC(C)CC(C)C2)c(OC)c1 (stereo not given)	96*	0.9	0.1	13	20	-0.93
O=S1(=O)C=C(SCc2ccccc2)Nc2ccccc21	23	0.9	-1.8	13	9	·
Cc1cc(Cl)cc(Br)c1OCCCNCC(C)O (stereo not given)	30	1	-0.15	4	10	0.046
COc1cccc(CN2CCN(Cc3cc4ccccc4[nH]3)CC2CCO)c1 (stereo not given)	·	·	-0.084	·	·	·
COc1cc(OC)cc(C(=O)NC(=S)NCCc2ccccc2)c1	14	0.9	·	8	-3	·
Cc1ccc(C(=O)NC(=S)Nc2ccc3c(c2)OCCO3)c(C)c1	0	0.7	13*	28	-10	·
Nc1ccc(-c2nc3nc(N)nc(N)c3nc2-c2ccc(N)cc2)cc1	·	·	0.69	·	·	·
COCC(O)CNc1ccccc1 (stereo not given)	33	0.9	0.88	10	7	·
